Measurements: ChEMBL document CHEMBL3046209, “Semisynthesis and quantitative structure-activity relationship (QSAR) study of novel aromatic esters of 4'-demethyl-4-deoxypodophyllotoxin as insecticidal agents” (2009)

Tests used:
Type in all cases: functional
[1] = tested on: Mythimna separata; assay: In vivo insecticidal activity against pre-third-instar larval stage of Mythimna separata (Oriental armyworm) in corn leaves assessed as corrected mortality rate at 1 mg/ml treated for 3 secs before larval infestation measured after 12 days by leaf-dipping method; settings: 288 h
Method in brief: (§1)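 Leaf-dip assay: fresh corn leaves dipped 3 s in 1 mg/mL compound in acetone, then air-dried; acetone-only leaves served as control. Groups of 10 pre-third-instar larvae per dish fed treated leaves, replaced when consumed. After 48 h all dishes switched to untreated fresh leaves until adult emergence. Held at 25 ± 2 °C, RH 65–80%, 12 h/12 h light/dark. Corrected mortality scored.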

[2] = tested on: Mythimna separata; assay: In vivo insecticidal activity against pre-third-instar larval stage of Mythimna separata (Oriental armyworm) in corn leaves assessed as corrected mortality rate at 1 mg/ml treated for 3 secs before larval infestation measured after 24 days by leaf-dipping method; settings: 576 h; method in brief: as §1
[3] = tested on: Mythimna separata; assay: In vivo insecticidal activity against pre-third-instar larval stage of Mythimna separata (Oriental armyworm) in corn leaves assessed as corrected mortality rate at 1 mg/ml treated for 3 secs before larval infestation measured after 36 days by leaf-dipping method; settings: 864 h; method in brief: as §1

**Q.** Which mortality at 1000 µg/mL [1] does the source give for COc1cc([C@@H]2c3cc4c(cc3C[C@H]3COC(=O)[C@@H]32)OCO4)cc(OC)c1OC(=O)c1ccccc1Cl here?
**A.** 17.8%

**Q.** What about the mortality at 1000 µg/mL [2] of the same molecule?
**A.** 25%

**Q.** And the mortality at 1000 µg/mL [3]?
**A.** 37%

**Q.** Which mortality at 1000 µg/mL [1] does the source give for COc1cc([C@@H]2c3cc4c(cc3C[C@H]3COC(=O)[C@@H]32)OCO4)cc(OC)c1OC(=O)Cc1cccc2ccccc12 here?
**A.** 7.1%

**Q.** And the mortality at 1000 µg/mL [2]?
**A.** 17.8%

**Q.** And the mortality at 1000 µg/mL [3]?
**A.** 37%

**Q.** Which results are given for COc1cc([C@@H]2c3cc4c(cc3C[C@H]3COC(=O)[C@@H]32)OCO4)cc(OC)c1OC(=O)c1cccc([N+](=O)[O-])c1?
**A.** mortality at 1000 µg/mL [1]: 3.5%; mortality at 1000 µg/mL [2]: 14.2%; mortality at 1000 µg/mL [3]: 51.8%

**Q.** COc1cc([C@@H]2c3cc4c(cc3C[C@H]3COC(=O)[C@@H]32)OCO4)cc(OC)c1OC(=O)c1ccc([N+](=O)[O-])cc1 was tested. Which mortality at 1000 µg/mL [1] did it give?
**A.** 7.1%

**Q.** And the mortality at 1000 µg/mL [2]?
**A.** 17.8%

**Q.** What about the mortality at 1000 µg/mL [3] of the same molecule?
**A.** 40.7%

**Q.** COc1cc([C@@H]2c3cc4c(cc3C[C@H]3COC(=O)[C@@H]32)OCO4)cc(OC)c1OC(=O)c1cc([N+](=O)[O-])cc([N+](=O)[O-])c1 was tested. Which mortality at 1000 µg/mL [1] did it give?
**A.** 14.2%

**Q.** And the mortality at 1000 µg/mL [2]?
**A.** 25%

**Q.** What about the mortality at 1000 µg/mL [3] of the same molecule?
**A.** 22.2%

**Q.** Which results are given for COc1cc([C@@H]2c3cc4c(cc3C[C@H]3COC(=O)[C@@H]32)OCO4)cc(OC)c1OC(=O)/C=C/c1ccccc1?
**A.** mortality at 1000 µg/mL [1]: 10.7%; mortality at 1000 µg/mL [2]: 17.8%; mortality at 1000 µg/mL [3]: 48.1%

**Q.** For COc1cc([C@@H]2c3cc4c(cc3C[C@H]3COC(=O)[C@@H]32)OCO4)cc(OC)c1OC(=O)c1cccnc1, which mortality at 1000 µg/mL [1] is on record?
**A.** 3.5%

**Q.** And the mortality at 1000 µg/mL [2]?
**A.** 10.7%

**Q.** And the mortality at 1000 µg/mL [3]?
**A.** 62.9%

**Q.** COc1cc([C@@H]2c3cc4c(cc3C[C@H]3COC(=O)[C@@H]32)OCO4)cc(OC)c1OC(=O)CCCc1c[nH]c2ccccc12 was tested. Which mortality at 1000 µg/mL [1] did it give?
**A.** 10.7%

**Q.** And the mortality at 1000 µg/mL [2]?
**A.** 14.2%

**Q.** And the mortality at 1000 µg/mL [3]?
**A.** 40.7%

**Q.** Which results are given for COc1cc([C@@H]2c3cc4c(cc3C[C@H]3COC(=O)[C@@H]32)OCO4)cc(OC)c1OC(=O)c1ccncc1?
**A.** mortality at 1000 µg/mL [1]: 14.2%; mortality at 1000 µg/mL [2]: 21.4%; mortality at 1000 µg/mL [3]: 59.2%

**Q.** Which results are given for COc1ccc(C(=O)Oc2c(OC)cc([C@@H]3c4cc5c(cc4C[C@H]4COC(=O)[C@@H]43)OCO5)cc2OC)cc1?
**A.** mortality at 1000 µg/mL [1]: 3.5%; mortality at 1000 µg/mL [2]: 21.4%; mortality at 1000 µg/mL [3]: 25.9%

**Q.** Which results are given for COc1cc([C@@H]2c3cc4c(cc3C[C@H]3COC(=O)[C@@H]32)OCO4)cc(OC)c1OC(=O)c1ccc(Cl)cc1?
**A.** mortality at 1000 µg/mL [1]: 0%; mortality at 1000 µg/mL [2]: 14.2%; mortality at 1000 µg/mL [3]: 29.6%

**Q.** What does the source list for COc1cc([C@@H]2c3cc4c(cc3C[C@H]3COC(=O)[C@@H]32)OCO4)cc(OC)c1OC(=O)Cc1ccccc1?
**A.** mortality at 1000 µg/mL [1]: 10.7%; mortality at 1000 µg/mL [2]: 25%; mortality at 1000 µg/mL [3]: 29.6%

**Q.** Which results are given for COc1cc([C@@H]2c3cc4c(cc3C[C@H]3COC(=O)[C@@H]32)OCO4)cc(OC)c1OC(=O)c1ccccc1?
**A.** mortality at 1000 µg/mL [1]: 28.5%; mortality at 1000 µg/mL [2]: 42.8%; mortality at 1000 µg/mL [3]: 48.1%

**Q.** What does the source list for COc1cc([C@@H]2c3cc4c(cc3C[C@H]3COC(=O)[C@@H]32)OCO4)cc(OC)c1OC(=O)c1ccc(C)cc1?
**A.** mortality at 1000 µg/mL [1]: 7.1%; mortality at 1000 µg/mL [2]: 17.8%; mortality at 1000 µg/mL [3]: 33.3%

**Q.** For COc1cc([C@@H]2c3cc4c(cc3C[C@H]3COC(=O)[C@@H]32)OCO4)cc(OC)c1OC(=O)c1cccc(C)c1, which mortality at 1000 µg/mL [1] is on record?
**A.** 17.8%

**Q.** What about the mortality at 1000 µg/mL [2] of the same molecule?
**A.** 25%

**Q.** And the mortality at 1000 µg/mL [3]?
**A.** 40.7%

**Q.** Which results are given for CC(=O)O[C@@H]1C[C@H](O)[C@@]23CO[C@@H](O)[C@]1(C)[C@@H]2C[C@@H](O)[C@]1(C)[C@@H]3C(=O)[C@H](OC(C)=O)[C@@]2(C)[C@H](c3ccoc3)C[C@H]3O[C@]321 [TOOSENDANIN]?
**A.** mortality at 1000 µg/mL [1]: 21.4%; mortality at 1000 µg/mL [2]: 35.7%; mortality at 1000 µg/mL [3]: 40.7%
